Assay outcomes as filed in PubChem.
This is a sample that favours compounds with a hit; in the whole collection about 4.2% have one here.
KCC2 mod: KCC2 (human) Cl- transport modulation. Q9H2X9. KCC2 cells, thallium flux FluoZin-2 fluorescence. B-score of Tl+ flux slope (higher = more flux/activation; lower = inhibition) at 10 µM. hit rate 2.2% among 190,000. AID 1456;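 active = thallium flux slope and its plate-corrected score both differing from the plate sample mean at a set confidence after two filtering rounds, in either direction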;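 also: slope of fluorescence scaled to starting intensity during 10 to 20 s after thallium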
KCNQ1 block: human KCNQ1 channel inhibition; P51787; CHO-K1 KCNQ1, FluxOR thallium flux fluorescence; stronger effect = higher value; B-score at 10 µM; hit rate 1.3% among 310,000; AID 2642;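 active = compounds whose thallium flux B-score, printed positive for inhibition, exceeds three library SD while starting fluorescence stays within three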;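 also: channel opened by potassium depolarization with thallium stimulus after 20 min compound exposure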
Target sequence (P51787 whole entry, looked up): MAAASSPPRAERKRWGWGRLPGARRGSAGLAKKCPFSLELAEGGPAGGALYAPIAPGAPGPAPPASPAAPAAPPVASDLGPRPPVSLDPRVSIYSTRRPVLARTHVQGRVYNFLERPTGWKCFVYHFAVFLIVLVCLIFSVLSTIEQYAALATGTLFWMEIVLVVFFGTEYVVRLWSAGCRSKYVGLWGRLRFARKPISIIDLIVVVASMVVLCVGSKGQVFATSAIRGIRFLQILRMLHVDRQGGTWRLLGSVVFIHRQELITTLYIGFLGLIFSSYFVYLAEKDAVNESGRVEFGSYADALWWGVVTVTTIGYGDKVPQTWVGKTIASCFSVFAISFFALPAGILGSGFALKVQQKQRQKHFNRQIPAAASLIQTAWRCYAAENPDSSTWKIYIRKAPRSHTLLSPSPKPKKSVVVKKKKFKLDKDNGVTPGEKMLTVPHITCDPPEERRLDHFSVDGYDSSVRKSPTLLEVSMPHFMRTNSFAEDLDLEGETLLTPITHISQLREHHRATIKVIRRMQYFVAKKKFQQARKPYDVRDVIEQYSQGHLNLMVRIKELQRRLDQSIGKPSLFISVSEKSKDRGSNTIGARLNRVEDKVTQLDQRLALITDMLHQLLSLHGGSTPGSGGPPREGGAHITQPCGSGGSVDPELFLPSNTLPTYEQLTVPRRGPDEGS
hERG rescue: hERG (human) protection from proarrhythmic block | Q12809 | CHO-hERG, FluxOR thallium flux, dofetilide IC70 present | activation (rescue from dofetilide block), less the hit threshold, % at 10 µM | hit rate 0.51% among 310,000 | AID 1511;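 active = activation above the mean of controls blocked by dofetilide plus 5 SD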;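 also: thallium influx through hERG after potassium depolarization seen as dye fluorescence rise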
KCNQ1 act: potentiates or activates the human KCNQ1 potassium channel | P51787 | hit rate 0.35% among 310,000 | AID 2648 | CHO-K1 KCNQ1, thallium flux FluxOR fluorescence; stronger effect = higher value | B-score at 10 µM;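 active = fluorescence ratio B-score, a plate-corrected score, at least three library SD, with initial intensity B-score within 5 SD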
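Assay system: stable KCNQ1 CHO-K1 line; medium: assay buffer, equal DMSO in all wells; timing: 90 min dye loading and 20 min compound exposure, both at room temperature; technique: kinetic FluxOR thallium fluorescence, 10-s 1-Hz baseline, 110-s post-stimulus read; read-out basis: B score of baseline-normalized fluorescence ratio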
AI-2 QS mod: modulates the Vibrio harveyi AI-2 quorum sensing system | Vibrio harveyi JMH597 AI-2 luminescence/OD600 ratio, 9 h; stronger effect = lower value; strain lacks LuxN and CqsS sensors; 0 = neutral-control median | activity change, % at 7.5 µM | hit rate 0.4% among 300,000 | AID 2094; in the data active = activity change below about -75%, passing the limit was not always enough;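 also: luminescence divided by OD600 gain over 9 h not by final OD600 alone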
Mot1-301 SUMO: inhibitors of SUMOylation pathway: yeast Mot1-301 growth rescue; S. cerevisiae Mot1-301 growth rescue, ATP luminescence, 38.5C; percent above DMSO median, 100 means doubled; hit rate 1% among 320,000; growth rescue, % at 18.8 µM;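 active = every valid replicate shows activation above 250% relative to neutral control wells; inactive = the rest, any valid replicate at or below 250%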
Each line names hits and unclear results; the compound was inactive in the other large screens.

O=C(Nc1cccnc1)Nc1cccc([N+](=O)[O-])c1	KCNQ1 block 6 (no result: KCC2 mod)
COC(=O)c1ccc(-c2sc3nc(N4CCOCC4)c4c(c3c2N)CCCC4)o1	KCNQ1 block 6
O=C(COc1ccccc1)NC(=S)Nc1cccc([N+](=O)[O-])c1	KCC2 mod 43
NC(=O)c1c(/N=C/c2cccs2)sc2c1CCCC2	none
COc1ccc(OC)c(Cc2nnc(CCC(=O)NC3C4CC5CC(C4)CC3C5)o2)c1 (stereo not drawn)	none
O=C(Cn1nc(C(F)(F)F)c2c1CCCCC2)N1CCOCC1	none
CCNC(=S)Nc1scc(-c2ccccc2)c1C(=O)OCC	KCC2 mod 42, hERG rescue 6.0, KCNQ1 act 23
CCc1ccc2[nH]c(=O)c(CN(CCCN3CCOCC3)C(=O)Nc3cccc(Cl)c3)cc2c1	KCNQ1 block 6
O=C(Nc1cccc(Cl)c1)c1cc(N=Nc2ccc([N+](=O)[O-])cc2Cl)ccc1O	KCC2 mod 11, KCNQ1 block 7
COc1ccccc1N1CCN(C(=O)C2CCCN(S(=O)(=O)c3ccc4c(c3)oc(=O)n4C)C2)CC1 (stereo not drawn)	none (no result: KCC2 mod)
CS(=O)(=O)c1ccccc1-c1nnc(NC(=O)c2ccc3ncsc3c2)o1	none (no result: KCC2 mod)
CN1CCCCCC1C(=O)N1CCC(N2CCC(C(=O)N3CCOCC3)CC2)CC1 (stereo not drawn)	Mot1-301 SUMO 270
CC(C)c1ccc(C2NC(=S)NC3=C2C(=O)CC(C)(C)C3)cc1 (stereo not drawn)	none
CCSc1nnc(NS(=O)(=O)c2ccc(OC)cc2)s1	none
N=c1ncn(Cc2ccccc2)c2nc(SCCOc3ccccc3)[nH]c12	KCNQ1 act 9
Cc1ccccc1-n1c(SCC(=O)c2cc(C)n(C)c2C)nnc1-c1ccncc1	none
Cc1ccc(CC(=O)NC2CCSC2=O)cc1 (stereo not drawn)	none (no result: Mot1-301 SUMO)
Cc1ccc(OCCOC(=O)c2c(-c3ccccc3)noc2C)cc1	none (no result: KCC2 mod)
O=c1[nH]c(NCc2ccccc2)nc2c1CCCC2	none
CC(C)CC(C(=O)NC1CCCCC1)N(Cc1ccccc1)C(=O)c1snc(C(N)=O)c1N (stereo not drawn)	KCNQ1 block 6 (no result: KCC2 mod)
C=C(C)n1c(=O)[nH]c2ccccc21	none (no result: Mot1-301 SUMO)
C/C(=N\Nc1ccccc1)c1c(O)cc(C)oc1=O	Mot1-301 SUMO 324
COc1ccc(NC(=O)/C=C/c2c(Cl)nc3ccccn23)cc1	none
O=C(N/N=C/c1ccc(OC(F)F)cc1)C1=COCCO1	hERG rescue 16.4
Cc1cccc(C)c1NC(=S)Nc1ccc(Cl)c(Cl)c1	KCNQ1 block 8
CCOC(=O)c1ccc(NC(=O)N(CC)CC)cc1	none (no result: KCC2 mod)
CCC1CC(C(=O)Nc2ccccc2)C(=O)O1 (stereo not drawn)	Mot1-301 SUMO 301 (no result: KCC2 mod)
Cc1ccc2c(c1)[C@H]1[C@H](CO2)[C@H](c2ccccc2)[C@]2(C)C(=O)Nc3ccccc3C(=O)N12	Mot1-301 SUMO 341 (no result: KCC2 mod, KCNQ1 block, hERG rescue, KCNQ1 act, AI-2 QS mod)
Cc1cccc(Nc2nc(NCc3ccco3)c3ccccc3n2)c1	KCNQ1 block 10
CCCNC(=O)N(C)c1nncnc1C(=O)NC	hERG rescue 11
CCC(=O)NC(=S)Nc1ccccc1F	none
Cc1cccc(Cc2ncc(C(F)(F)F)cc2Cl)c1	none (no result: KCC2 mod)
CC(C)(C)OC(=O)C[C@H]1C/C=C\C[C@@H](CC(=O)N(CCO)Cc2ccccc2)C(=O)N[C@H](Cc2c[nH]c3ccccc23)COC1=O	none (no result: KCC2 mod, KCNQ1 block, hERG rescue, KCNQ1 act, AI-2 QS mod)
CN(CCCNC(=O)c1ccccc1F)CCCNC(=O)c1ccccc1F	none (no result: KCC2 mod)
COc1ccc(/C=N/NC(=O)c2ccncc2)cc1CSc1nc2ccccc2s1	none
NNC(=O)c1cc(-c2cccs2)nc2ccccc12	none
CCCCNc1c(-c2ccc(SC(C)CC)cc2)nc2ccccn12 (stereo not drawn)	KCNQ1 block 8 (no result: KCC2 mod)
COc1ccccc1CNC(=O)COC(=O)c1ccc(NC(N)=O)cc1	Mot1-301 SUMO 325
Cc1nc(SCc2cccc(F)c2)c2oc3ccccc3c2n1	hERG rescue 5.0 (no result: AI-2 QS mod)
O=C(NCc1ccccc1)c1cccc(COc2ccccc2Cl)c1	KCNQ1 block 6
CC(C)OC(=O)c1c(N)n(CCCN2CCOCC2)c2nc3ccccc3nc12	none (no result: Mot1-301 SUMO)
CC(=O)Nc1ccc(-n2c(C)nc(=O)c(-c3ccccc3)c2C)cc1	hERG rescue 4.7 (no result: KCC2 mod)
Cc1noc(C(=O)NCc2cccnc2)c1Cl	none
Cc1ccc(-c2nc3ccc(Cl)cc3c(=O)n2O)cc1	hERG rescue 56.0, KCNQ1 act 63 (no result: KCC2 mod)
CCOC(=O)CC(=O)CSc1ncnc2c1nnn2-c1ccc(OC)cc1	hERG rescue 7.0
Nc1cc(OC(=O)c2ccc(F)cc2)nn1S(=O)(=O)c1ccccc1	none (no result: KCC2 mod)
COc1cc(/C=C(\C#N)c2nc3ccccc3[nH]2)c([N+](=O)[O-])cc1OCc1ccccc1	KCC2 mod -4.5
Cc1ccc(F)cc1NC(=O)CCC(=O)c1cccs1	none
COc1ccc(Br)cc1/C=C/C(=O)NC(=S)Nc1ccc(CN2CCOCC2)cc1	KCNQ1 block 8 (no result: KCC2 mod)
CCN1/C(=C/c2sc(-c3ccccc3C)c[n+]2C)Sc2ccccc21	KCNQ1 block 11 (no result: Mot1-301 SUMO)
CCCn1nnnc1SCC(=O)Nc1nnc(CC)s1	hERG rescue 17
O=C(Nc1cccc(Cl)c1)N(CCN1CCOCC1)Cc1cccc(Cl)c1	KCNQ1 block 6
COc1cccc(NC(=S)N/N=C2/CCCCc3ccccc32)c1	KCC2 mod 23.9, KCNQ1 act 15 (no result: Mot1-301 SUMO)
O=C(Nc1ccc(OC(F)(F)F)cc1)Nc1cccc([N+](=O)[O-])c1	KCNQ1 block 7, AI-2 QS mod inconclusive
Cc1ccccc1CN(C)Cc1cc(=O)oc2c(C)c(C)ccc12	KCNQ1 block 9 (no result: KCC2 mod)
O=C1Nc2ccccc2C1(O)c1ccccc1 (stereo not drawn)	none
O=C(Cn1cnc2ccccc21)c1ccc(Cl)cc1	none (no result: KCC2 mod)
O=C(COC(=O)c1n[nH]c2ccccc12)c1cccc(Br)c1	AI-2 QS mod -92.2 (no result: KCC2 mod)
Cc1nc(C)n(CC(O)COc2ccc3ccccc3c2)n1 (stereo not drawn)	none
C=C[C@@H]1c2cc(C)ccc2N(S(=O)(=O)c2ccc(C)cc2)[C@H](c2ccccc2C(F)(F)F)C1(C#N)C#N	none (no result: KCC2 mod, KCNQ1 block, hERG rescue, KCNQ1 act, AI-2 QS mod)
CN(CCNC(=O)CCCOc1cc(=O)n(C)c2ccccc12)Cc1ccccc1	none
CCCCOCP(=O)(CCCC)COCCCC	none
